According to ChEMBL document CHEMBL3588763, “Styryl-N-phenyl-N'-(2-chloroethyl)ureas and styrylphenylimidazolidin-2-ones as new potent microtubule-disrupting agents using combretastatin A-4 as model” (Eur J Med Chem, 2015):
Activity calls are given as the source filed them. No cut-off for these calls is given here.

Tests used:
HT-29 = assay: Antiproliferative activity against human HT-29 cells assessed as cell growth inhibition after 48 hrs by sulforhodamine B assay; format: functional, cell-based; settings: HT-29, 48 h
In short: (§1)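 NCI-style SRB screen with minor changes. Cells seeded per well in DMEM with 5% FBS: HT-29 4.0 x 10^3, M21 3.0 x 10^3, MCF-7 2.5 x 10^3, HT-1080 2.5 x 10^3. After 24 h, serially diluted drug was added at 50 µM to 1 nM final, DMSO <0.5%, for 48 h. Fixed with cold TCA, stained with SRB, read at 530–568 nm against plates fixed on treatment day. At least two experiments in triplicate, CV <10%.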

M21 [1] = assay: Antiproliferative activity against human M21 cells assessed as cell growth inhibition after 48 hrs by sulforhodamine B assay; format: functional, cell-based; settings: M21, 48 h; in short: as §1
MCF7 = assay: Antiproliferative activity against human MCF7 cells assessed as cell growth inhibition after 48 hrs by sulforhodamine B assay; format: functional, cell-based; settings: MCF7, 48 h; in short: as §1
[2] = Antiproliferative activity against human HT1080 cells assessed as cell growth inhibition after 48 hrs by sulforhodamine B assay; format: functional, cell-based; settings: HT-1080, 48 h
M21 [3] = assay: Induction of cell cycle arrest in human M21 cells assessed as cells accumulation at subG1 phase at 46 nM after 24 hrs by flow cytometry (reference value: 1.2%); format: functional
M21 [4] = assay: Induction of cell cycle arrest in human M21 cells assessed as cells accumulation at G0/G1 phase at 46 nM after 24 hrs by flow cytometry (reference value: 54.5%); format: functional
M21 [5] = assay: Induction of cell cycle arrest in human M21 cells assessed as cells accumulation at S phase at 46 nM after 24 hrs by flow cytometry (reference value: 22.2%); format: functional
M21 [6] = assay: Induction of cell cycle arrest in human M21 cells assessed as cells accumulation at G2/M phase at 46 nM after 24 hrs by flow cytometry (reference value: 22.1%); format: functional
[7] = target: T1, Tubulin beta (Homo sapiens) (UniProt P68371+Q9H4B7+Q13509+P04350+Q3ZCM7+P07437+Q13885+Q9BVA1+Q9BUF5+A6NNZ2); assay: Inhibition of N,N-ethylene-bis(iodoacetamide) binding to Tubulin beta colchicines-binding site in human M21 cells assessed as adduct formation at 410 nM by Western blot analysis; format: cell-based
[8] = target: T1, Tubulin beta (Homo sapiens); assay: Inhibition of N,N-ethylene-bis(iodoacetamide) binding to Tubulin beta colchicines-binding site in human M21 cells assessed as adduct formation at 910 nM by Western blot analysis; format: cell-based
[9] = target: T1, Tubulin beta (Homo sapiens); assay: Inhibition of N,N-ethylene-bis(iodoacetamide) binding to Tubulin beta colchicines-binding site in human M21 cells assessed as adduct formation at 2500 nM by Western blot analysis; format: cell-based
M21 [10] = assay: Induction of microtubule depolymerization and cytoskeleton disruption in human M21 cells at 46 nM after 16 hrs by immunofluorescence assay
M21 [11] = assay: Induction of cell cycle arrest in human M21 cells assessed as cells accumulation at subG1 phase at 10 nM after 24 hrs by flow cytometry (reference value: 1.2%); format: functional
M21 [12] = assay: Induction of cell cycle arrest in human M21 cells assessed as cells accumulation at G0/G1 phase at 10 nM after 24 hrs by flow cytometry (reference value: 54.5%); format: functional
M21 [13] = assay: Induction of cell cycle arrest in human M21 cells assessed as cells accumulation at S phase at 10 nM after 24 hrs by flow cytometry (reference value: 22.2%); format: functional
M21 [14] = assay: Induction of cell cycle arrest in human M21 cells assessed as cells accumulation at G2/M phase at 10 nM after 24 hrs by flow cytometry (reference value: 22.1%); format: functional
M21 [15] = assay: Induction of microtubule depolymerization and cytoskeleton disruption in human M21 cells at 10 nM after 16 hrs by immunofluorescence assay
M21 [16] = assay: Induction of cell cycle arrest in human M21 cells assessed as cells accumulation at subG1 phase at 63 nM after 24 hrs by flow cytometry (reference value: 1.2%); format: functional
M21 [17] = assay: Induction of cell cycle arrest in human M21 cells assessed as cells accumulation at G0/G1 phase at 63 nM after 24 hrs by flow cytometry (reference value: 54.5%); format: functional
M21 [18] = assay: Induction of cell cycle arrest in human M21 cells assessed as cells accumulation at S phase at 63 nM after 24 hrs by flow cytometry (reference value: 22.2%); format: functional
M21 [19] = assay: Induction of cell cycle arrest in human M21 cells assessed as cells accumulation at G2/M phase at 63 nM after 24 hrs by flow cytometry (reference value: 22.1%); format: functional
M21 [20] = assay: Induction of microtubule depolymerization and cytoskeleton disruption in human M21 cells at 63 nM after 16 hrs by immunofluorescence assay
M21 [21] = assay: Induction of cell cycle arrest in human M21 cells assessed as cells accumulation at subG1 phase at 4100 nM after 24 hrs by flow cytometry (reference value: 1.2%); format: functional
M21 [22] = assay: Induction of cell cycle arrest in human M21 cells assessed as cells accumulation at G0/G1 phase at 4100 nM after 24 hrs by flow cytometry (reference value: 54.5%); format: functional
M21 [23] = assay: Induction of cell cycle arrest in human M21 cells assessed as cells accumulation at S phase at 4100 nM after 24 hrs by flow cytometry (reference value: 22.2%); format: functional
M21 [24] = assay: Induction of cell cycle arrest in human M21 cells assessed as cells accumulation at G2/M phase at 4100 nM after 24 hrs by flow cytometry (reference value: 22.1%); format: functional
M21 [25] = assay: Induction of microtubule depolymerization and cytoskeleton disruption in human M21 cells at 4100 nM after 16 hrs by immunofluorescence assay
[26] = target: T1, Tubulin beta (Homo sapiens); assay: Binding affinity to Tubulin beta in human M21 cells assessed as tubulin acylation at 8200 nM after 24 hrs by electrophoretic mobility shift assay
M21 [27] = assay: Induction of cell cycle arrest in human M21 cells assessed as cells accumulation at subG1 phase at 24 nM after 24 hrs by flow cytometry (reference value: 1.2%); format: functional
M21 [28] = assay: Induction of cell cycle arrest in human M21 cells assessed as cells accumulation at G0/G1 phase at 24 nM after 24 hrs by flow cytometry (reference value: 54.5%); format: functional
M21 [29] = assay: Induction of cell cycle arrest in human M21 cells assessed as cells accumulation at S phase at 24 nM after 24 hrs by flow cytometry (reference value: 22.2%); format: functional
M21 [30] = assay: Induction of cell cycle arrest in human M21 cells assessed as cells accumulation at G2/M phase at 24 nM after 24 hrs by flow cytometry (reference value: 22.1%); format: functional
M21 [31] = assay: Induction of microtubule depolymerization and cytoskeleton disruption in human M21 cells at 24 nM after 24 hrs by immunofluorescence assay; format: functional, cell-based
M21 [32] = assay: Induction of cell cycle arrest in human M21 cells assessed as cells accumulation at subG1 phase at 3100 nM after 24 hrs by flow cytometry (reference value: 1.2%); format: functional
M21 [33] = assay: Induction of cell cycle arrest in human M21 cells assessed as cells accumulation at G0/G1 phase at 3100 nM after 24 hrs by flow cytometry (reference value: 54.5%); format: functional
M21 [34] = assay: Induction of cell cycle arrest in human M21 cells assessed as cells accumulation at S phase at 3100 nM after 24 hrs by flow cytometry (reference value: 22.2%); format: functional
M21 [35] = assay: Induction of cell cycle arrest in human M21 cells assessed as cells accumulation at G2/M phase at 3100 nM after 24 hrs by flow cytometry (reference value: 22.1%); format: functional
[36] = target: T1, Tubulin beta (Homo sapiens); assay: Binding affinity to Tubulin beta in human M21 cells assessed as tubulin acylation at 1500 nM after 24 hrs by electrophoretic mobility shift assay; format: cell-based
[37] = target: T1, Tubulin beta (Homo sapiens); assay: Binding affinity to Tubulin beta in human M21 cells assessed as tubulin acylation at 3100 nM after 24 hrs by electrophoretic mobility shift assay; format: cell-based
M21 [38] = assay: Induction of microtubule depolymerization and cytoskeleton disruption in human M21 cells at 3100 nM after 16 hrs by immunofluorescence assay
[39] = target: T1, Tubulin beta (Homo sapiens); assay: Inhibition of N,N-ethylene-bis(iodoacetamide) binding to Tubulin beta colchicines-binding site in human M21 cells assessed as adduct formation at 100000 nM by Western blot analysis; format: cell-based
M21 [40] = assay: Induction of cell cycle arrest in human M21 cells assessed as cells accumulation at subG1 phase at 760 nM after 24 hrs by flow cytometry (reference value: 1.2%); format: functional
M21 [41] = assay: Induction of cell cycle arrest in human M21 cells assessed as cells accumulation at G0/G1 phase at 760 nM after 24 hrs by flow cytometry (reference value: 54.5%); format: functional
M21 [42] = assay: Induction of cell cycle arrest in human M21 cells assessed as cells accumulation at S phase at 760 nM after 24 hrs by flow cytometry (reference value: 22.2%); format: functional
M21 [43] = assay: Induction of cell cycle arrest in human M21 cells assessed as cells accumulation at G2/M phase at 760 nM after 24 hrs by flow cytometry (reference value: 22.1%); format: functional
M21 [44] = assay: Induction of microtubule depolymerization and cytoskeleton disruption in human M21 cells at 760 nM after 16 hrs by immunofluorescence assay

Compound | IC50 (HT-29) [µM] | IC50 (M21 [1]) [µM] | IC50 (MCF7) [µM] | IC50 [2] [µM] | also measured
Cc1cc(C)cc(/C=C\c2ccc(N3CCNC3=O)cc2)c1 | 0.0084 | 0.01 | 0.023 | 0.015 | Activity (M21 [3]): 8.2%; Activity (M21 [4]): 5.4%; Activity (M21 [5]): 8%; Activity (M21 [6]): 78.4%; inhibition [7]: Active; inhibition [8]: Active; inhibition [9]: Active; Activity (M21 [10]): Active
CCNC(=O)Nc1ccc(/C=C\c2cc(C)cc(C)c2)cc1 | 11 | 16 | 17 | 15 | 
CCNC(=O)Nc1ccc(/C=C/c2cc(OC)c(OC)c(OC)c2)cc1 | 12 | 29 | 17 | 16 | 
COc1cc(/C=C\c2ccc(N3CCNC3=O)cc2)cc(OC)c1OC | 0.0017 | 0.0024 | 0.0026 | 0.0023 | Activity (M21 [11]): 5.1%; Activity (M21 [12]): 4.2%; Activity (M21 [13]): 6.1%; Activity (M21 [14]): 84.6%; inhibition [7]: Active; inhibition [8]: Active; inhibition [9]: Active; Activity (M21 [15]): Active
CCNC(=O)Nc1ccc(/C=C/c2cccc(Cl)c2)cc1 | > 20 | > 20 | 20 | > 20 | 
O=C1NCCN1c1ccc(/C=C\c2cccc(Cl)c2)cc1 | 0.025 | 0.027 | 0.038 | 0.035 | Activity (M21 [16]): 13.6%; Activity (M21 [17]): 17.4%; Activity (M21 [18]): 13.9%; Activity (M21 [19]): 55.1%; inhibition [7]: Active; inhibition [8]: Active; inhibition [9]: Active; Activity (M21 [20]): Active
CCNC(=O)Nc1ccc(/C=C\c2cc(OC)c(OC)c(OC)c2)cc1 | 21 | 21 | 21 | 29 | 
O=C1NCCN1c1ccc(/C=C/c2cccc(Cl)c2)cc1 | 17 | 19 | 20 | > 20 | 
COc1cc(/C=C\c2ccc(NC(=O)NCCCl)cc2)cc(OC)c1OC | 0.68 | 0.95 | 1.4 | 1.4 | Activity (M21 [21]): 4.8%; Activity (M21 [22]): 3.9%; Activity (M21 [23]): 5.8%; Activity (M21 [24]): 85.5%; Activity (M21 [25]): Active; Activity [26]: Active
COc1cc2c(c(OC)c1OC)-c1ccc(OC)c(=O)cc1[C@@H](NC(C)=O)CC2 [COLCHICINE] |  |  |  |  | Activity (M21 [27]): 2.4%; Activity (M21 [28]): 27.9%; Activity (M21 [29]): 11.8%; Activity (M21 [30]): 57.9%; Activity (M21 [31]): Active
Cc1cc(C)cc(/C=C\c2ccc(NC(=O)NCCCl)cc2)c1 | 0.51 | 0.71 | 0.86 | 0.7 | Activity (M21 [32]): 12.5%; Activity (M21 [33]): 5.7%; Activity (M21 [34]): 13.2%; Activity (M21 [35]): 68.6%; Activity [36]: Active; Activity [37]: Active; Activity (M21 [38]): Active
CCNC(=O)Nc1ccc(/C=C\c2cccc(Cl)c2)cc1 | 26 | 35 | 32 | 31 | 
Cc1cc(C)cc(/C=C/c2ccc(NC(=O)NCCCl)cc2)c1 | 11 | > 20 | 19 | > 20 | 
COc1cc(/C=C/c2ccc(NC(=O)NCCCl)cc2)cc(OC)c1OC | 9.5 | > 20 | 20 | > 20 | 
COc1cc(/C=C/c2ccc(N3CCNC3=O)cc2)cc(OC)c1OC | 0.37 | 0.55 | 0.54 | 0.4 | inhibition [39]: Active
O=C(NCCCl)Nc1ccc(/C=C/c2cccc(Cl)c2)cc1 | 12 | > 20 | 20 | > 20 | 
O=C(NCCCl)Nc1ccc(/C=C\c2cccc(Cl)c2)cc1 | 0.13 | 0.17 | 0.2 | 0.17 | Activity (M21 [40]): 2.2%; Activity (M21 [41]): 2.1%; Activity (M21 [42]): 3.7%; Activity (M21 [43]): 92%; Activity [36]: Active; Activity [37]: Active; Activity (M21 [44]): Active
Cc1cc(C)cc(/C=C/c2ccc(N3CCNC3=O)cc2)c1 | 14 | 17 | 16 | > 20 | 
COc1ccc(/C=C\c2cc(OC)c(OC)c(OC)c2)cc1O [COMBRETASTATIN A4] | 0.56 | 0.0016 | 0.0021 |  | Activity (M21 [11]): 7.5%; Activity (M21 [12]): 4.5%; Activity (M21 [13]): 6.6%; Activity (M21 [14]): 91.4%; Activity (M21 [15]): Active
CCNC(=O)Nc1ccc(/C=C/c2cc(C)cc(C)c2)cc1 | > 20 | > 20 | 20 | > 20 | 
